The values that follow come from ChEMBL document CHEMBL4834423, “Discovery of AG-270, a First-in-Class Oral MAT2A Inhibitor for the Treatment of Tumors with Homozygous MTAP Deletion” (J Med Chem, 2021).

The target of data set [1] is T1, S-adenosylmethionine synthase isoform type-2 (Homo sapiens, UniProt P31153). Nature of the data set: Inhibition of recombinant human MAT2A expressed in baculovirus infected Sf9 cells assessed as S-adenosyl methionine production using L-methionine as substrate incubated for 60 mins followed by substrate addition and measured after 60 mins. The settings on record: read-out: IC50.
Target sequence in this assay (P31153 whole entry, canonical isoform): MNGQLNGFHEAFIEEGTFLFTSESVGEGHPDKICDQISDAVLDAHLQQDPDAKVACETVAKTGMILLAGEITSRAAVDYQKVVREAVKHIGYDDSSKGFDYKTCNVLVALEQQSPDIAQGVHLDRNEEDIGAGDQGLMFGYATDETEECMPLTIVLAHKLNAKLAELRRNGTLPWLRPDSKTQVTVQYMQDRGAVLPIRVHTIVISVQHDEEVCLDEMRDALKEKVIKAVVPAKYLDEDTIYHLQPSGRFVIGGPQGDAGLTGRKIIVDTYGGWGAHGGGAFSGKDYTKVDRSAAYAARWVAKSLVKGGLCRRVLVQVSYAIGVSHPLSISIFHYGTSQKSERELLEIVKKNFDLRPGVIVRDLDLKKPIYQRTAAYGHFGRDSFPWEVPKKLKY

The target of data set [2] is T1, S-adenosylmethionine synthase isoform type-2. Kind of data set: Inhibition of recombinant human MAT2A expressed in baculovirus infected Sf9 cells assessed as S-adenosyl methionine production using L-methionine as substrate incubated for 60 mins followed by substrate addition and measured after 60 mins relative to control. Further details: concentration or dose not given beside the values.
Target sequence in this assay (P31153 whole entry, looked up, canonical isoform): as the sequence (P31153 whole entry, canonical isoform) above

Data set [3] in a line: Solubility of compound at pH 2. The format is physicochemical. The settings on record: buffer.
Data set [4] in a line: Solubility of compound at pH 7.4. The format is physicochemical. The settings on record: buffer.
Data set [5] in a line: Plasma protein binding in human by ultracentrifugation. In kind it is ADME, cell-free. The settings on record: read-out: PPB (converted). A digest of the protocol: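 Human plasma protein binding was determined by ultracentrifugation.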
A short description of data set [6]: Protein binding in human plasma assessed as unbound fraction. In kind it is ADME, cell-free.
The next data set can be described thus: cells. The settings on record: Homo sapiens, HCT-116, 72 h.
The target of data set [7] is T1, S-adenosylmethionine synthase isoform type-2. Nature of the data set: Inhibition of MAT2A (unknown origin) enzymatic assay.
Target sequence in this assay (P31153 whole entry, canonical isoform): as above
The target is the same in data set [8]. Nature of the data set: Binding affinity to MAT2A (unknown origin) by surface plasmon resonance assay. In short, it runs like this: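 SPR: His-tagged MAT2A was captured on CM5 chips via covalently coupled penta-anti-His IgG (~16 000 RU), to a capture level of ~7500 RU.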
Target sequence in this assay (P31153 whole entry, canonical isoform): as above
Data set [9] is described as follows: AUC (0 to 12 hrs) in MTAP-null KP4 cells xenografted mouse plasma treated po twice daily. The format is ADME, organism-based. Set-up: time < 12 hr, route oral. The settings on record: in vivo.
A short description of data set [10]: AUC (0 to 12 hrs) in MTAP-null KP4 cells xenografted mouse measured in tumor treated po twice daily. Further details: time < 12 hr, route oral. The settings on record: in vivo. The format is ADME, organism-based, Neoplasm.
A short description of data set [11]: Stability in human liver microsomes assessed as extraction ratio. The format is ADME, Microsome. The settings on record: read-out: ERH. A general note: Microsomes from liver hold many membrane-bound enzymes, among them those of drug oxidation.
The nature of data set [12]: Permeability from apical to basolateral side in human Caco-2 cells. In kind it is ADME, cell-based. The settings on record: read-out: permeability. (In general: Caco-2 cells form a polarised layer with tight junctions and transporters.)
Data set [13] is described as follows: Efflux ratio of apparent permeability from basolateral side to apical side over apical side to basolateral side in human Caco-2 cells. The format is ADME, cell-based.
Data set [14] is described as follows: Plasma protein binding in mouse by ultracentrifugation. The format is ADME, cell-free. The settings on record: read-out: PPB (converted).
A short description of data set [15]: Cmax in MTAP-null KP4 cells xenografted mouse measured in tumor treated po twice daily. In kind it is ADME, organism-based, Neoplasm. Set-up: route oral. A digest of the protocol: (§1)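 KP4 MTAP-null xenograft-bearing mice dosed orally twice daily. Cmax was determined in plasma (ng/mL) and tumor (ng/g) after 3 b.i.d. doses.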
Data set [16] can be described thus: Cmax in MTAP-null KP4 cells xenografted mouse plasma treated po twice daily. In kind it is ADME, organism-based. Set-up: route oral. A digest of the protocol:
as §1

For the next data set, the system named is HCT-116. Nature of the data set: cells. The settings on record: Homo sapiens, HCT-116, 96 h.

Structures are written as SMILES. Converted amounts (≈) assume the structure as drawn.

The IC50 is the point on the concentration scale where inhibition reaches its midpoint. One may read the inhibition as the share of the control response that was lost under treatment. Usually solubility stands for how much of the substance goes into solution per volume. As for `Cc1cc(=O)n2nc(-c3ccccc3)c(N3CCCCC3)c2[nH]1`, in data set [1], the 50% inhibitory concentration (IC50) was 260 nM. Besides, the inhibition in [2] worked out at 86%. In addition, the solubility in [3] was determined as 61 µM (≈ 18.8 µg/mL); in [4] it was 13 µM (≈ 4.01 µg/mL).

On to `Cc1[nH]c2c(N3CCCCC3)c(-c3ccccc3)nn2c(=O)c1-c1ccc(O)cc1`, for which the half-maximal inhibitory concentration (IC50) in data set [1] was 57 nM; in the data set “cells”, 100 nM. Also, in data set [2], the inhibition amounted to 91%. Besides, the fraction unbound in [5] was 0.001; in [6], 0.0009.

Consider `Cc1cc(=O)n2nc(C)c(-c3ccccc3)c2[nH]1`, for which half-maximal inhibition in data set [7] (IC50) was put at 620000 nM.

For orientation: Kd means a measure of binding affinity in units of concentration. In the case of `Cc1cc(=O)n2nc(-c3ccccc3)c(-c3ccccc3)c2[nH]1`, the dissociation constant (Kd) in data set [8] stood at 70000 nM. Moreover, the half-inhibitory concentration (IC50) in [1] and in data set [7] was 1500 nM each time. For the same compound, in [2], the inhibition is 69%.

By efflux ratio is commonly meant the permeability from basolateral to apical divided by that in the opposite direction, in the common usage. For orientation: Cmax means the highest concentration seen after dosing. On to `Cc1[nH]c2c(-c3ccccc3)c(-c3ccccc3)nn2c(=O)c1-c1ccc2ncccc2c1`, for which the AUC is 1650000 ng·h/g in [9] and 372000 ng·h/g in data set [10]. The IC50 in data set [1] was 97 nM. The inhibition in data set [2] came out at 95%. In addition, the solubility in [3] is 67 µM (≈ 28.7 µg/mL); in data set [4], 15 µM (≈ 6.43 µg/mL). The hepatic extraction ratio in data set [11] is 0.16. The Papp A→B in data set [12] was 6.75 ×10⁻⁶ cm/s. The efflux ratio in data set [13] worked out at 6. Besides, the figures for the fraction unbound in data set [5], in data set [14] and in [6] were below 0.001, 0.0003 and 0.0003, respectively. Further, the Cmax in data set [15] came out at 32300 ng/g; in data set [16] it was 179 µg/mL.

Regarding `Cc1c(-c2ccc(O)cc2)c(=O)n2nc(-c3ccccc3)c(N3CCCCC3)c2n1C`, in data set [1], the 50% inhibitory concentration (IC50) was 102 nM. Moreover, the inhibition in data set [2] worked out at 66%. The fraction unbound in [5] and in data set [6] was 0.0154 each time.

As to `COc1ccc(-c2c(Nc3cc[nH]n3)[nH]c3c(-c4ccccc4)c(-c4ccccc4)nn3c2=O)cc1`, the IC50 was 13 nM in [1], 892000 nM with HCT-116 and 8 nM in “cells”. In addition, the inhibition in data set [2] amounted to 94%. For the same compound, the hepatic extraction ratio in data set [11] turned out to be 0.36.

For `Cc1c(-c2ccc3ncccc3c2)c(=O)n2nc(-c3ccccc3)c(-c3ccccc3)c2n1C`, the IC50 in [1] turned out to be 120 nM. Besides, the inhibition in data set [2] is 61%. Besides, the fraction unbound in data set [5] and in [6] was 0.009 in each case.

As for `Cc1cc(=O)n2nc(-c3ccccc3)c(C3=CCCCC3)c2[nH]1`, the IC50 in [1] turned out to be 260 nM; in the data set on HCT-116, 72000 nM; in the data set “cells”, 106 nM. Also, the inhibition in [2] is 85%. Further, the solubility in [3] and in [4] was below 0.5 µM in each case.
